In ChEMBL document CHEMBL4699394, “Insights into structural and physicochemical properties required for beta-hematin inhibition of privileged triarylimidazoles” (RSC Med Chem, 2020) one finds Activity and IC50 data, which are given here for 28 compounds.

As usually defined, the IC50 is the concentration at which inhibition is half-maximal.

Some results are limits rather than exact numbers.

One data set deals with HeLa. Briefly: Cytotoxicity against human HeLa cells assessed as reduction in cell viability at 20 uM incubated for 48 hrs by FACS analysis. Type of data set: cell-based. A general note: In flow cytometry, cells or beads pass a laser one at a time.
The next data set deals with Hemozoin. Briefly: Inhibition of beta-hematin formation assessed as reduction in hemozoin formation incubated for 20 hrs by NP40 detergent-mediated assay. The gist of the method: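 In vitro β-hematin formation assay buffered at acidic pH 4.8 to mimic the parasite digestive vacuole. IC50 is the mean of experiments run in technical triplicate.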
Data set [1] has as its system Plasmodium falciparum. Description: Antimalarial activity against Plasmodium falciparum 3D7 infected in human Erythrocyte assessed as plasmodial growth at 20 uM incubated for 48 hrs by FACS analysis relative to control. Type of data set: functional.
Data set [2] relates to Plasmodium falciparum. Description: Antimalarial activity against Plasmodium falciparum 3D7 infected in human Erythrocyte assessed as reduction in plasmodial growth incubated for 48 hrs by FACS analysis. Type of data set: functional, organism-based. Conditions: 3D7, Erythrocyte; call rule not given here. In outline: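 Dose-response IC50 against P. falciparum 3D7. Only compounds that reduced parasite viability below 10% in a 20 μM, 48 h single-concentration screen were tested. IC50 is the mean of experiments run in technical triplicate.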

For `O=[N+]([O-])c1ccccc1-c1nc(-c2ccccc2)c(-c2ccccc2)[nH]1`, the Activity result in the data set on HeLa was “Non-Toxic”. Besides, the IC50 entry in the data set with Hemozoin was “Not Active”.
The matching figures for `O=[N+]([O-])c1cccc(-c2nc(-c3ccccc3)c(-c3ccccc3)[nH]2)c1`: “Non-Toxic” and “Not Active”.
With `c1ccc(-c2nc(-c3ccco3)[nH]c2-c2ccccc2)cc1`, in the data set on HeLa, the Activity entry is listed as “Non-Toxic”. In addition, in the data set on Hemozoin (read-out: IC50), the IC50 worked out at 401 µM.
For the compound `Clc1ccc(-c2nc(-c3ccccc3)c(-c3ccccc3)[nH]2)cc1`, in the data set with HeLa, the Activity entry is listed as “Non-Toxic”. The IC50 result with Hemozoin was “Not Active”.
The matching figures for `COc1ccccc1-c1nc(-c2ccccc2)c(-c2ccccc2)[nH]1`: “Non-Toxic” and “Not Active”.
The matching figures for `Clc1cccc(-c2nc(-c3ccccc3)c(-c3ccccc3)[nH]2)c1`: “Non-Toxic” and “Not Active”.
With `COc1ccc(-c2nc(-c3ccccc3)c(-c3ccccc3)[nH]2)cc1`, the Activity result with HeLa is “Non-Toxic”. Further, in the data set with Hemozoin (read-out: IC50), the IC50 is 48.1 µM.
The corresponding values for `Cc1ccc(-c2nc(-c3ccccc3)c(-c3ccccc3)[nH]2)cc1` are “Non-Toxic” and 156 µM.
The matching figures for `c1ccc(-c2nc(C3CCCCC3)[nH]c2-c2ccccc2)cc1`: “Non-Toxic” and greater than 500 µM.
Take `Cc1ccccc1-c1nc(-c2ccccc2)c(-c2ccccc2)[nH]1`: in the data set with HeLa, the Activity result is given as “Non-Toxic”. For the same compound, the 50% inhibitory concentration (IC50) in the data set with Hemozoin (read-out: IC50) is greater than 500 µM.
Turning to `Clc1ccc(-c2nc(-c3ccc(Br)cc3)[nH]c2-c2ccccc2)cc1`, the Activity entry is “Non-Toxic” with HeLa and less than 10% with Plasmodium falciparum [1]. For the same compound, the IC50 with Plasmodium falciparum [2] was 8 µM; in the data set with Hemozoin (read-out: IC50), 28.8 µM.
For the compound `Fc1ccccc1-c1nc(-c2ccc(Cl)cc2)c(-c2ccccc2)[nH]1`, the Activity entry in the data set with HeLa was “Non-Toxic”. Moreover, in the data set on Hemozoin (read-out: IC50), the IC50 is greater than 500 µM.
For `Clc1ccc(-c2nc(-c3ccc(Cl)cc3)c(-c3ccccc3)[nH]2)cc1`, the Activity result with HeLa is “Non-Toxic”. Besides, the 50% inhibitory concentration (IC50) with Hemozoin (read-out: IC50) turned out to be 39 µM.
As to `Brc1ccc(-c2nc(-c3ccc(Br)cc3)c(-c3ccccc3)[nH]2)cc1`, in the data set on HeLa, the Activity entry is “Non-Toxic”. In the data set on Hemozoin (read-out: IC50), the half-maximal inhibitory concentration (IC50) is 54.2 µM.
Regarding `c1ccc(-c2nc(-c3ccc4ccccc4c3)[nH]c2-c2ccccc2)cc1`, the Activity entry in the data set with HeLa is “Non-Toxic”. Also, the IC50 result in the data set on Hemozoin is “Not Active”.
With `Fc1ccc(-c2nc(-c3ccc(Cl)cc3)c(-c3ccccc3)[nH]2)cc1`, the results for the Activity entry in the data set with HeLa and with Plasmodium falciparum [1] were “Non-Toxic” and less than 10%, respectively. Besides, the IC50 turned out to be 6.5 µM in the data set on Plasmodium falciparum [2] and 28 µM in the data set on Hemozoin (read-out: IC50).
With `Brc1ccc(-c2nc(-c3ccccc3)[nH]c2-c2ccc(Br)cc2)cc1`, the values for the Activity entry in the data set on HeLa and in the data set with Plasmodium falciparum [1] were “Non-Toxic” and less than 10%, respectively. In addition, the figures for the half-inhibitory concentration (IC50) with Plasmodium falciparum [2] and with Hemozoin were 13 µM and “Not Active”, respectively.
Turning to `COc1ccc(-c2nc(-c3ccc(Br)cc3)c(-c3ccccc3)[nH]2)cc1`, the Activity result with HeLa is reported as “Non-Toxic”; in the data set with Plasmodium falciparum [1], less than 10%. Besides, the IC50 is 1.5 µM in the data set with Plasmodium falciparum [2] and 20.3 µM in the data set with Hemozoin (read-out: IC50).
For the compound `Clc1ccc(-c2nc(-c3ccccc3)[nH]c2-c2ccccc2)cc1`, the Activity result in the data set on HeLa was “Non-Toxic”. The IC50 in the data set with Hemozoin (read-out: IC50) is greater than 500 µM.
As to `Fc1ccccc1-c1nc(-c2ccccc2)c(-c2ccccc2)[nH]1`, the Activity entry in the data set with HeLa was “Non-Toxic”. In the data set on Hemozoin (read-out: IC50), the 50% inhibitory concentration (IC50) is greater than 500 µM.
With `CCC(CC)c1nc(-c2ccccc2)c(-c2ccccc2)[nH]1`, the results for the Activity result with HeLa and in the data set with Plasmodium falciparum [1] were “Non-Toxic” and less than 10%, respectively. Besides, the concentration for half-maximal inhibition (IC50) with Plasmodium falciparum [2] was 11 µM; with Hemozoin, “Not Active”.
With `Brc1ccc(-c2nc(-c3ccccc3)[nH]c2-c2ccccc2)cc1`, the Activity result in the data set with HeLa is “Non-Toxic”. Moreover, the IC50 in the data set on Hemozoin (read-out: IC50) was 294 µM.
For the compound `c1ccc(-c2nc(-c3c[nH]c4ccccc34)[nH]c2-c2ccccc2)cc1`, the Activity result with HeLa is listed as “Non-Toxic”. In addition, in the data set with Hemozoin (read-out: IC50), the concentration for half-maximal inhibition (IC50) came to 72.8 µM.
For `Fc1cccc(-c2nc(-c3ccccc3)c(-c3ccccc3)[nH]2)c1`, the Activity result in the data set on HeLa is on record as “Non-Toxic”. For the same compound, the half-maximal inhibitory concentration (IC50) entry with Hemozoin is “Not Active”.
For `COc1ccc(-c2nc(-c3ccc(Cl)cc3)c(-c3ccccc3)[nH]2)cc1`, the Activity result in the data set on HeLa is on record as “Non-Toxic”; with Plasmodium falciparum [1] it was less than 10%. Besides, the half-maximal inhibitory concentration (IC50) in the data set with Plasmodium falciparum [2] was 11 µM; in the data set with Hemozoin (read-out: IC50) it was 20.5 µM.
For `O=[N+]([O-])c1cccc(-c2nc(-c3ccc(Cl)cc3)c(-c3ccccc3)[nH]2)c1`, the Activity result in the data set with HeLa is “Non-Toxic”. Moreover, the IC50 in the data set with Hemozoin (read-out: IC50) is greater than 500 µM.
On to `Brc1ccc(-c2nc(-c3ccccc3)c(-c3ccccc3)[nH]2)cc1`, for which the Activity result in the data set with HeLa is listed as “Non-Toxic”. Further, the concentration for half-maximal inhibition (IC50) in the data set with Hemozoin (read-out: IC50) was found to be 489 µM.
`CCN(CC)CCCC(C)Nc1ccnc2cc(Cl)ccc12` (configuration not stated) [CHLOROQUINE]: in the data set on Hemozoin (read-out: IC50), the IC50 came out at 16.9 µM.
